Source: ChEMBL document CHEMBL1128681, “Studies on the monoamine oxidase (MAO)-catalyzed oxidation of phenyl-substituted 1-methyl-4-phenoxy-1,2,3,6-tetrahydropyridine derivatives: factors contributing to MAO-A and MAO-B selectivity” (J Med Chem, 1995)

Experiments:
[1] = molecular target: T1, Monoamine oxidase B (amine oxidase [flavin-containing] B) (Bos taurus, UniProt P56560); assay: (§1) Michaelis-Menten constant for Monoamine oxidase B catalyzed oxidation (KM).; details: cattle
T1 sequence (P56560 whole entry): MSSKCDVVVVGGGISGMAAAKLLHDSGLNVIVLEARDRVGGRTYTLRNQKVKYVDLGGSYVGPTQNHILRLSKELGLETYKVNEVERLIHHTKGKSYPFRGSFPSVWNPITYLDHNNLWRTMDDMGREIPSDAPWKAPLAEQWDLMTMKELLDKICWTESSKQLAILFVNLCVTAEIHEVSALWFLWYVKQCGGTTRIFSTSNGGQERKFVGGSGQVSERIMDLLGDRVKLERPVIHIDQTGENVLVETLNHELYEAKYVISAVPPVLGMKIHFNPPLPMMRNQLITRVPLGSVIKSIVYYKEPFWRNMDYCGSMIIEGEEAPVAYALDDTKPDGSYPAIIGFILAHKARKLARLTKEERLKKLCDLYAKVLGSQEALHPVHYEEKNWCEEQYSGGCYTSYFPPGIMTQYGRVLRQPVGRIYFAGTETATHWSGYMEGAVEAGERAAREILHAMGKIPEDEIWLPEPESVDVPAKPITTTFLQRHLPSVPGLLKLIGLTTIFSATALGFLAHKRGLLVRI
How it was run: (§2)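 MAO-B at 0.08 μM final; activity was calibrated with MPTP at 30 °C and the preparation was stored at –15 °C. Substrate range 100–2000 μM in 100 mM sodium phosphate pH 7.4, with spectrophotometric initial oxidation rates. KM and kcat derived from double-reciprocal plots, and kcat/KM calculated from them.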

[2] = molecular target: T2, Amine oxidase [flavin-containing] A (Homo sapiens, UniProt P21397); assay: Ratio of catalytic constant and Michaelis-Menten constant for MAO-A.
T2 sequence (P21397 whole entry): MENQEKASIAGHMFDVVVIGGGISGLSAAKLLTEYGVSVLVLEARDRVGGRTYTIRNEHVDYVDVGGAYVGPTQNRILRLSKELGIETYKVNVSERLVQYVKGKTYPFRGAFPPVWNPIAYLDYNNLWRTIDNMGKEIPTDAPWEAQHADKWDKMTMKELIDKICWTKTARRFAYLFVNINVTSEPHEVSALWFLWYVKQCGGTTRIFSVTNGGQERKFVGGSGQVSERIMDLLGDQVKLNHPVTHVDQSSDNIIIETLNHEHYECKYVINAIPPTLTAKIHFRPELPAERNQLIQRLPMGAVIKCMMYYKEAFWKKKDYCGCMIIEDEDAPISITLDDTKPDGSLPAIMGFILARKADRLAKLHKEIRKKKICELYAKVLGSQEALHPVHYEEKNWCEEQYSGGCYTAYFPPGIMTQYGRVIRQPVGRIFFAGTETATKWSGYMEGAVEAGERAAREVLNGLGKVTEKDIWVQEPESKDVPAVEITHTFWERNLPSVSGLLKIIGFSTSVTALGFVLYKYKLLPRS
How it was run: (§3)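 MAO-A at 0.16 μM final, raised to 0.32 μM for one slowly oxidized substrate. The MAO-A preparation was diluted with 3 volumes of phosphate buffer just before use, and its activity was re-checked bimonthly with kynuramine at 30 °C. Substrates at 100–2000 μM in 100 mM sodium phosphate pH 7.4; initial rates by spectrophotometry. kcat and KM from double-reciprocal plots; kcat/KM as their ratio.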

[3] = molecular target: T2, Amine oxidase [flavin-containing] A; assay: Kinetic value evaluated as catalyzed oxidation (kcat).
How it was run: (§4)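 kcat from initial oxidation rates, read by spectrophotometer, with test compounds at 100–2000 μM final in 100 mM sodium phosphate pH 7.4, using 0.16 μM MAO-A or 0.08 μM MAO-B. kcat and KM came from double-reciprocal plots. Repeat determinations were made on selected substrates at different times.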

[4] = molecular target: T3, Monoamine oxidase A (amine oxidase [flavin-containing] A) (Homo sapiens, UniProt P21397); assay: Michaelis-Menten constant for Monoamine oxidase A catalyzed oxidation (Km)
T3 sequence (P21397 whole entry): T2 sequence (P21397 whole entry)
How it was run: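 MAO-A preparation, viscous, diluted with 3 volumes of phosphate buffer just before use; activity standardised with kynuramine at 30 °C. Substrates as oxalate salts at 100–2000 μM final in 100 mM sodium phosphate, pH 7.4, with 0.16 μM MAO-A. Initial oxidation rates were followed spectrophotometrically, and Km came from double-reciprocal plots.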

[5] = molecular target: T4, Amine oxidase [flavin-containing] B (Bos taurus, UniProt P56560); assay: Ratio of catalytic constant and Michaelis-Menten constant for MAO-B.; details: cattle; how it was run: as §2
T4 sequence (P56560 whole entry): T1 sequence (P56560 whole entry)

[6] = molecular target: T4, Amine oxidase [flavin-containing] B; assay: Kinetic value evaluated as catalyzed oxidation rate (kcat).; details: cattle; how it was run: as §4
[7] = molecular target: T4, Amine oxidase [flavin-containing] B; assay: as §1; details: cattle; how it was run: as §2
[8] = molecular target: T2, Amine oxidase [flavin-containing] A; assay: Michaelis-Menten constant for Monoamine oxidase A-catalyzed oxidation (KM).; how it was run: as §3

SMILES	Km [1]	k cat/Km [2]	k cat [3]	Km [4]	k cat/Km [5]	k cat [6]	Km [7]	Km [8]
CN1CC=C(c2ccccc2)CC1	191 µM	47 mM⁻¹ min⁻¹	31 min⁻¹	654 µM	1431 mM⁻¹ min⁻¹	273 min⁻¹	–	–
CN1CC=C(Oc2ccc(-c3ccccc3)cc2)CC1	–	1710 mM⁻¹ min⁻¹	173 min⁻¹	–	363 mM⁻¹ min⁻¹	103 min⁻¹	284 µM	101 µM
CN1CC=C(Oc2ccccc2)CC1	–	2359 mM⁻¹ min⁻¹	130 min⁻¹	–	4151 mM⁻¹ min⁻¹	241 min⁻¹	58 µM	55 µM
